Measurements from different studies.
Protocols differ between the studies behind these lines.
Target: Protein kinase C iota type (PRKCI, Homo sapiens, UniProt P41743)
Sequence (P41743 1-596, as in one of the studies): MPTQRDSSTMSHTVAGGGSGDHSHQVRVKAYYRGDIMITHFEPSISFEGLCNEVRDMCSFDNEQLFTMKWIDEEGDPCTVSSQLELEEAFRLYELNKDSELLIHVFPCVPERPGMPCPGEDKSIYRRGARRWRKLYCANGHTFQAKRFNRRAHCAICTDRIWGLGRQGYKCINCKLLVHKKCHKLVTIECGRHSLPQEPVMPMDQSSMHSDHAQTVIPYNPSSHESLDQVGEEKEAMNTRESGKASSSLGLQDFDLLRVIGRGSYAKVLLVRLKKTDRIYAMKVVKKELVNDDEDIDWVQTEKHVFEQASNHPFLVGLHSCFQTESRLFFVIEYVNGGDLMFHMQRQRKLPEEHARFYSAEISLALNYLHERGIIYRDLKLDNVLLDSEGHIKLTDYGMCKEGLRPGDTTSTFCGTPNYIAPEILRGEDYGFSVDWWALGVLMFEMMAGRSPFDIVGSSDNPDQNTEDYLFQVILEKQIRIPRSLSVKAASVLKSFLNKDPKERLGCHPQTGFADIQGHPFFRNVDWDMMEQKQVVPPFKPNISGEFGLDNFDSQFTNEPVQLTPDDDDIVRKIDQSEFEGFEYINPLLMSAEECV

SMILES | observed | action | technique | tested at | quantity | result
CO[C@@H](C)c1c(Nc2ccc([C@H](N(C)C(=O)C3CCS(=O)(=O)CC3)C(F)(F)F)cc2)cnc2cc(Cl)nn12 | cell-free assay |  | competition with immobilised ligand | 1 µM | remaining binding | 72%
Cc1ccc(Nc2nccc(N(C)c3ccc4c(C)n(C)nc4c3)n2)cc1S(N)(=O)=O | enzyme activity |  |  | 0.5 µM | remaining activity | 96.1%
Nc1c(C(=O)NCc2ccc(C(=O)NCCCC3CCCCC3)cc2)cnn1-c1ccccc1 | cell-free assay |  | competition with immobilised ligand | 0.1 µM | remaining binding | 97%
Cc1ccc(NC(=O)c2ccc(C)c(C(F)(F)F)c2)cc1C#Cc1nn(C2CCC(O)CC2)c2ncnc(N)c12 (stereo not shown) | cell-free assay |  |  | 10 µM | remaining signal | 91%
N[C@@H]1CCN(c2nccc(-c3cnn4ncccc34)n2)C1 | binding |  |  | 1 µM | remaining binding | 33%
CNCc1ccc(-c2cc(-c3nc(-c4ccc(S(=O)(=O)C(C)C)cc4)cnc3N)on2)cc1 | enzyme activity | inhibitor |  | 2 µM | inhibition | 1%
Cc1ccc(C(=O)Nc2ccc(CN3CCN(C)CC3)c(C(F)(F)F)c2)cc1C#Cc1cnc2cccnn12 | enzyme activity |  |  | 23.5 nM | remaining activity | 85%
COc1cc2ncnc(Nc3ccc(Oc4ccccc4)c(C)c3C)c2cc1OC | enzyme activity | inhibitor |  | 1 µM | inhibition | -4%
O=C(Nc1cnn(-c2csc(C(=O)NC3COC3)c2)c1)Nc1c(F)cccc1Cl | enzyme activity | inhibitor |  | 5 µM | remaining activity | 87.4%
c1ccc(CNc2nc(N3CCOc4ccccc43)nc3c2CCCC3)cc1 | target engagement in cells | inhibitor | chemoproteomics | 20 mM | inhibition | -0.4%
COc1cccc(CNC(=O)c2nc3scc(COCc4ccc(C(=O)O)cc4)c3c(=O)[nH]2)c1 | cell-free assay |  | competition with immobilised ligand | 1 µM | remaining binding | 100%
CC/C(=N\NC(=O)NCc1cccc(O)c1)c1ccc(O)c(C)c1O | enzyme activity | inhibitor |  | 0.1 µM | inhibition | 15.8%
CC(C)(O)[C@H]1CC[C@H](Nc2ccc3ncc(-c4cccc(C(F)(F)F)c4)n3n2)CC1 | enzyme activity | inhibitor |  | 1 µM | remaining activity | 128%
C[C@H](c1cccc(C#N)c1)n1cc(Cl)cc(C(N)=O)c1=N | cell-free assay |  | competition with immobilised ligand | 1 µM | remaining binding | 100%
CN(C)C1CCN(CC#Cc2nn(C3CCCC3)c3nc(NCc4ccccc4)ncc23)C1 (stereo not shown) | enzyme activity | inhibitor | FRET | 10 µM | inhibition | 6%
CCCOc1ccc(OC)c(F)c1C(=O)c1ccc(C(=O)N[C@@H]2CNC[C@H]2NC(=O)c2ccc3[nH]ncc3c2)cc1 | enzyme activity | inhibitor |  | 10 µM | remaining activity | 89%
Cc1c[nH]c2nccc(Oc3c(F)cc(Nc4cc(Cl)nc(N)n4)cc3F)c12 | cell-free assay |  | competition with immobilised ligand | 0.1 µM | remaining binding | 100%
COc1cc(-c2cc(-c3ccc(N4CCNCC4)cc3)cnc2C)cc(OC)c1OC | enzyme activity | inhibitor |  | 1 µM | inhibition | 18%
CCN(CC)CCNC(=O)c1c(C)[nH]c(/C=C2\C(=O)Nc3ccc(F)cc32)c1C | enzyme activity | inhibitor |  | 0.3 µM | inhibition | 3%
